Source: PubChem BioAssay (several laboratories)
ALR inh: blocks human ALR sulfhydryl oxidase activity; inhibition, % (concentration not given with the values); purified ALR, DTT oxidation, H2O2 HRP-luminol luminescence; P55789; hit rate 3.8% among 290,000;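 active means mean replicate inhibition above about 79%, with every replicate also reaching it, limit read from the data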
NALP3 yeast inh: blocks the NALP3 inflammasome reconstituted in yeast; inhibition, % at 10 µM; Yeast reconstituted NLRP3/ASC/caspase-1, beta-gal luminescence, 24 h; AID 2825; hit rate 0.39% among 330,000;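 active means inhibition of 50% or more; inactive means inhibition below 50%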
DSG3 Ab inh: blocks pemphigus antibody binding to human desmoglein-3 | DSG3-coupled beads, scFv-anti-DSG3-GFP binding, flow cytometry; stronger effect = lower value | binding (percent of control), % at 10 µM | hit rate 0.48% among 310,000 | P32926;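 active means binding more than 3 SD below its plate's average and above zero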
Target sequence (P32926 whole entry, looked up): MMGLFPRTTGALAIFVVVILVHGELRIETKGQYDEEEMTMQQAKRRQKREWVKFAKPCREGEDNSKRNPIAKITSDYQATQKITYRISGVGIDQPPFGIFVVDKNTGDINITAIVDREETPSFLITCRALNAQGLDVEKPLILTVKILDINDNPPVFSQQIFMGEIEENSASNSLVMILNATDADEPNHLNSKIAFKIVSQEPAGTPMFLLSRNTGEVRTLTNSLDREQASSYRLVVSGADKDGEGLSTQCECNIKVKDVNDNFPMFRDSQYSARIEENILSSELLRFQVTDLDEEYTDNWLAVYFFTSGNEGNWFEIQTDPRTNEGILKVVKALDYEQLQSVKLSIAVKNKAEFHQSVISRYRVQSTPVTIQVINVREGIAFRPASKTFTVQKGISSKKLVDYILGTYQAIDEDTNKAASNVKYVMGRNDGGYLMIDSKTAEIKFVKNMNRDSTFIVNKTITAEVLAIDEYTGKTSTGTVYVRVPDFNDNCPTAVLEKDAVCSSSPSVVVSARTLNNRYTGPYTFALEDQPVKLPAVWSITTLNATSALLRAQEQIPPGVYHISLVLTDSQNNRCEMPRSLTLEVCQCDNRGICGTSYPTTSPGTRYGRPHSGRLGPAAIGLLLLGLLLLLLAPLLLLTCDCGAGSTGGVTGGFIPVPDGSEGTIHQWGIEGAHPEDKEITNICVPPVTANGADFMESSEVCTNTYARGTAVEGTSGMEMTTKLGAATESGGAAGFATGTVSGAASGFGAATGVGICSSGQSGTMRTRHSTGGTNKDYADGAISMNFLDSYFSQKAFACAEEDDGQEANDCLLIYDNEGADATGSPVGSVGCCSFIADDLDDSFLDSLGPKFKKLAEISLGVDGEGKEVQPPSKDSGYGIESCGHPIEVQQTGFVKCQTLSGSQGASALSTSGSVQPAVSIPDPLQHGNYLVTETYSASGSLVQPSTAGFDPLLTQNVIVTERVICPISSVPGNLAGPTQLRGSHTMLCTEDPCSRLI
PolyA inh: blocks polyadenylation in yeast reporter cells; AID 1875; hit rate 0.02% among 300,000; activity score, % at 12 µM; S. cerevisiae SKY197-pL101 polyadenylation reporter, beta-gal luminescence; efflux-impaired pdr1/pdr3 knockout yeast; score 100 = 6 SD above DMSO;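 active means lowest replicate activity score at least 50, where 100 means six control SD above control mean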;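 further: yeast exposed to compound for 9 h at 30 °C; higher score means more reporter readthrough which indicates perturbed polyadenylation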
NALP1 inh: blocks the NALP1 inflammasome reconstituted in yeast; hit rate 0.61% among 280,000; S. cerevisiae NALP1/ASC/caspase-1 growth, X-gal OD620, 72 h; inhibition, % at 10 µM; in the data active means inhibition mostly above about 24%, no sharp cut-off; inactive means mostly below about 32%
Arr AP2 block: human beta-arrestin and AP2 interaction inhibition; FITC-arrestin peptide / GST-AP2 beads, flow cytometry; AP2 beta2 appendage carries R879A mutation; inhibition, % at 10 µM; hit rate 0.31% among 340,000;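 active means inhibition above a set limit, near 3 SD of compounds lacking own fluorescence, cut at about 54% in these data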
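System: GST-AP2 R879A bound to glutathione beads, E. coli-expressed. Also added: 50 nM FITC-arrestin peptide. Schedule: compound with beads 12 min RT, then probe 1 h RT. Signal: bead flow cytometry, FITC channel. Read-out basis: percent response.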
NALP3 confirm: confirmation of NALP3 inhibitors in yeast; inhibition, % at 10 µM; hit rate 81% among 1,300; yeast expressing human NALP3, luminescence; shares compounds with NALP3 yeast inh; in the data active means inhibition above about 48%
Casp1 ASC ctr: counter-screen for NALP3 inhibitors: yeast caspase-1-ASC; shares compounds with NALP3 yeast inh; AID 488784; hit rate 66% among 1,000; inhibition, % at 10 µM; yeast expressing Caspase-1-ASC, luminescence counter screen
NALP3 yeast rt: confirmation retest of NALP3 inhibitors in yeast; yeast expressing human NALP3, luminescence read-out; inhibition, % at 10 µM; hit rate 53% among 1,000; shares compounds with NALP3 yeast inh
Numbers stand for hits; 0 = inactive; ? = inconclusive; - = no result given. This is a sample that favours compounds with a hit; in the whole collection about 4.6% have one here. Unless noted, no stated cut-off is given here; in the data, active means inhibition above about 50%; inactive means the rest.

SMILES | ALR inh | NALP3 yeast inh | DSG3 Ab inh | PolyA inh | NALP1 inh | Arr AP2 block | NALP3 confirm | Casp1 ASC ctr | NALP3 yeast rt
CCOc1ccc(C(=O)Nc2ccccc2CC)cc1[N+](=O)[O-] | 0 | 53.3 | 0 | 0 | 0 | 0 | 60.0 | 52.9 | 55.4
C/C(=N\NC(=O)c1ccn(C)n1)c1ccco1 | 0 | 0 | - | 0 | 0 | 0 | - | - | -
Cc1ccc(NC2CCCN(C(=O)c3cnc4ccccn4c3=O)C2)cc1C (stereo unspecified) | - | 0 | 0 | 0 | 0 | 0 | - | - | -
COc1cccc(CNc2ccc(F)c(Cl)c2)c1OC | ? | 0 | 0 | 0 | 0 | 0 | - | - | -
CCN(CC)S(=O)(=O)c1ccc2nc(SC)sc2c1 | 0 | 75.3 | 0 | 0 | 0 | 0 | 81.6 | 73.3 | 65.9
O=C(CCNc1ccccc1)c1ccc2c(c1)OCO2 | 0 | 55.6 | - | 0 | 0 | 0 | 64.2 | 64.4 | 0
CC(C)(C)NC(=O)[C@]1(C)CCC[C@@]2(C)C3CC[C@@]4(C)C[C@]3(CCC21)CC4=O (stereo partly specified) | 0 | 52.2 | 0 | - | - | 0 | 0 | 0 | 0
CCN(CC)CCCN(C(=O)c1ccco1)c1nc(-c2ccc(Cl)cc2)cs1 | 0 | 51.1 | 0 | 0 | 0 | 0 | 54.3 | 0 | 0
COc1ccccc1CNC(=O)COC(=O)COc1ccccc1Cc1ccccc1 | - | 0 | 0 | 0 | - | 0 | - | - | -
COc1ccc(-c2cn[nH]c2-c2ccc(OCC(=O)NN)cc2O)cc1OC | 0 | 0 | 0 | 0 | 0 | 0 | - | - | -
CNC(=O)c1nnsc1S(=O)(=O)c1ccc(Cl)cc1 | - | 59.5 | 0 | 0 | 89.7 | 0 | 66.7 | 65.1 | 0
CCC1NC(=O)c2cc3ccccc3cc2-n2c1nc1cc(OC)c(OC)cc1c2=O (stereo unspecified) | - | - | 0 | - | - | - | - | - | -
O=C(CSc1ncn(-c2ccccc2)n1)Nc1ccc(Br)cn1 | 0 | 75.3 | 0 | 0 | 0 | 0 | 75.6 | 69.3 | 50.4
CN1c2ccccc2Sc2cc(N)ccc21 | 95.5 | 64.3 | 0 | 0 | 51.8 | 0 | 0 | 73.6 | 61.1
CCOc1ccc(S(=O)(=O)Nc2ccc(Cl)cn2)c(C)c1C | 0 | 59.5 | 0 | 0 | 0 | 0 | 76.9 | 63.6 | 0
O=C(c1ccccc1)c1cccc(C(=O)c2ccccc2)c1 | 0 | 55.7 | 0 | - | - | 0 | 58.3 | 53.8 | 50.9
O=c1cc(-c2ccc(O)cc2)oc2ccc3ccccc3c12 | 0 | 60.9 | 0 | - | - | 0 | 80.8 | 58.0 | 54.1
COc1ccc(C2(C)CC(C)(C)Nc3ccccc32)cc1 (stereo unspecified) | 0 | 55.0 | 0 | 0 | 0 | 0 | 51.3 | 0 | 0
CCCCn1c(-c2csc3c2CCCC3)n[nH]c1=S | 0 | 53.8 | - | 0 | 0 | - | 66.2 | 65.3 | 54.7
COc1ccc(S(=O)(=O)NCC(c2ccc3c(c2)OCO3)N2CCOCC2)cc1 (stereo unspecified) | 0 | 0 | 0 | 0 | - | 0 | - | - | -
O=C(Nc1cccc(O)c1)c1noc2c1CCc1ccccc1-2 | 0 | 63.2 | 0 | 0 | 0 | 0 | 58.0 | 52.5 | 56.6
Cc1ccc(S(=O)(=O)Nc2ccccc2C(=O)N2CCCCC2)cc1 | 0 | 0 | 0 | 0 | 0 | 0 | - | - | -
CCCN1CCc2c(sc(NC(=O)CCS(=O)(=O)c3ccccc3)c2C(=O)OC)C1 | 0 | 0 | - | 0 | 0 | 0 | - | - | -
CO/N=C(\Cn1ncc(N2CCCC2)c(Br)c1=O)c1ccc(Cl)cc1 | 0 | 76.8 | 0 | 0 | 0 | 0 | 68.9 | 78.1 | 57.4
Cc1ccc(/C=N/Nc2ncc(Cl)cc2Cl)s1 | 0 | 0 | 0 | 0 | 0 | 0 | - | - | -
SMILES | ALR inh | NALP3 yeast inh | DSG3 Ab inh | PolyA inh | NALP1 inh | Arr AP2 block | NALP3 confirm | Casp1 ASC ctr | NALP3 yeast rt
Cc1cc(C)c(C(=O)COC(=O)c2ccc(NC(=O)CC#N)cc2)cc1C | 0 | 0 | 0 | 0 | - | 0 | - | - | -
CCCCCc1c(O)nc(SCCN2CCOCC2)[nH]c1=O | 0 | 0 | 0 | 0 | 0 | 0 | - | - | -
Cc1ccc(N=Cc2nc(-c3ccc(C)cc3)oc2O)cc1 | - | - | 0 | 0 | 0 | 0 | - | - | -
O=C(O)Cn1c(SCc2ccccc2)nc2ccccc21 | 0 | 0 | 0 | 0 | 0 | 0 | - | - | -
COC(=O)c1nccnc1N | - | - | 0 | - | - | 0 | - | - | -
O=C1NC(=O)/C(=C\c2ccsc2)N1 | 0 | 0 | 0 | 0 | 0 | 0 | - | - | -
CC(=O)Nc1ccc(O)c(-c2nc3ccccc3s2)c1 | 0 | 55.7 | 0 | 0 | 0 | - | 67.4 | - | -
COc1ccccc1-c1cccc([C@@H]2C[C@H]3[C@@H](CN2)CON3C)c1 | - | - | 0 | - | - | 0 | - | - | -
C=CCn1nc(C(=O)N2CCOCC2)cc1-c1sc(NC(=O)c2ccccc2)nc1C | - | - | 0 | - | - | - | - | - | -
O=C(Cn1nc(C(=O)O)c2ccccc2c1=O)Nc1ccc2c(c1)C(=O)c1ccccc1C2=O | 0 | 0 | - | 0 | 0 | - | - | - | -
O=C(NC1CCCCC1)c1noc2c1CCCCC2 | 0 | 50.8 | 0 | 0 | 0 | 0 | 67.0 | 54.4 | 0
O=C(c1nnsc1S(=O)(=O)c1ccc(Cl)cc1)N1CCOCC1 | - | 56.7 | 0 | 0 | 0 | 0 | 52.0 | 54.4 | 50.2
O=C(/C=C/c1ccccc1)c1ccc2c(c1)OCO2 | 97.3 | 53.2 | - | 0 | 0 | 0 | 0 | 0 | 0
CC(=O)Nc1cccc(-c2nc3ccccc3s2)c1 | 0 | 53.9 | 0 | - | 0 | 0 | 0 | - | -
C#CCOCC1CN(C)C(=O)O1 (stereo unspecified) | - | - | 0 | - | - | - | - | - | -
N#C/C(=N\Nc1ccc(Cl)c(Cl)c1)C(=O)C1CC1 | 0 | 62.1 | 0 | 0 | - | 0 | 87.1 | - | -
C=CCC[C@@H](Cc1ccc(F)cc1)C(=O)OC[C@@H](Cc1ccccc1)NC(=O)[C@@H](CC=C)CC(=O)N[C@@H](CO)Cc1ccccc1 | 0 | 0 | 0 | - | - | 0 | - | - | -
O=C(c1ccc(F)cc1)n1ccc(-c2cnc(-c3ccccc3)s2)n1 | 0 | 73.4 | 0 | 0 | 0 | 0 | 57.2 | 0 | 0
COc1ccc(CN2CCSc3sccc3C2=O)cc1 | 0 | 60.6 | 0 | 0 | 0 | 0 | 71.3 | 68.5 | 65.1
Cc1cc(S(=O)(=O)NC(C)c2nnc3ccccn23)ccc1Br (stereo unspecified) | 0 | 0 | 0 | - | - | 0 | - | - | -
O=C(/C=C/c1ccccc1Br)c1ccc2c(c1)OCO2 | 0 | 62.0 | 0 | 0 | 0 | 0 | 59.7 | 0 | 0
CN(C)c1ccc(/C=N/NC(=O)COc2ccccc2)cc1 | - | 0 | 0 | 0 | 0 | 0 | - | - | -
Cc1cc(C)c(NC(=O)C2CC(=O)N(C3CCCC3)C2)c(C)c1 (stereo unspecified) | 0 | 0 | - | - | - | 0 | - | - | -
